This passage reports Ki and fold change (FC) results from ChEMBL document CHEMBL3085624, “Design, synthesis, and biological evaluation of novel investigational nonapeptide KISS1R agonists with testosterone-suppressive activity” (J Med Chem, 2013).

The target in assay [1] is T1, KiSS-1 receptor (Homo sapiens, UniProt Q969F8). As to the kind of experiment: Binding affinity to human KISS1R expressed in CHO cell membranes.
The target of assay [2] is KiSS-1 receptor (Rattus norvegicus, UniProt Q924U1). As to the kind of experiment: Binding affinity to rat KISS1R.
KiSS-1 receptor (Rattus norvegicus, UniProt Q924U1), sequence (Q924U1 whole entry): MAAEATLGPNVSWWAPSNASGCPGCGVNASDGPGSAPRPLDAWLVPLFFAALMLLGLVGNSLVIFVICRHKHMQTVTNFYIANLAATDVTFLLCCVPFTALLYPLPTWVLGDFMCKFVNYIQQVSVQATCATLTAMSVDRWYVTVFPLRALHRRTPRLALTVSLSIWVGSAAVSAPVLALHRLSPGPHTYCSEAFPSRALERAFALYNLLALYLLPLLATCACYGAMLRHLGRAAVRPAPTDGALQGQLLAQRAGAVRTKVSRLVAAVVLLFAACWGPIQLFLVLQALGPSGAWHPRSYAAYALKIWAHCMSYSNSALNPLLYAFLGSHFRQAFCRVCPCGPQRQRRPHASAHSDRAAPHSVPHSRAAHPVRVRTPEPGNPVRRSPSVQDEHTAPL
Assay [3] concerns the target T1, KiSS-1 receptor. The assay can be described thus: Agonist activity at recombinant human KISS1R expressed in CHO cells assessed as intracellular calcium mobilization incubated for 30 mins at 37 degC and 30 mins at room temperature by Fluo-4 NW staining-based FLIPR assay relative to Metastin (45 to 54). The assay is classed as functional, cell-based. In a few lines: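 CHO cells stably expressing human KISS1R seeded at 15,000 cells/well, cultured 24 h, then loaded with Fluo-4 Direct in HBSS with 4 mM probenecid and 0.1% BSA (30 min 37 °C, 30 min room temperature). Compounds from 10 µM DMSO stocks diluted in sample buffer and added. Fluorescence read for 2 min at 2 s intervals. Peak counts give agonist activity. EC50 expressed as ratio to metastin(45-54).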

Non-standard residues stand in square brackets, D forms with d. Residues, ends and D or L forms follow the SMILES beside them. 2Nal = N[C@@H](Cc1ccc2ccccc2c1)C(=O)O; Arg(Me) = CNC(=N)NCCC[C@H](N)C(=O)O; azaGly = NNC(=O)O

T1 sequence (Q969F8 whole entry): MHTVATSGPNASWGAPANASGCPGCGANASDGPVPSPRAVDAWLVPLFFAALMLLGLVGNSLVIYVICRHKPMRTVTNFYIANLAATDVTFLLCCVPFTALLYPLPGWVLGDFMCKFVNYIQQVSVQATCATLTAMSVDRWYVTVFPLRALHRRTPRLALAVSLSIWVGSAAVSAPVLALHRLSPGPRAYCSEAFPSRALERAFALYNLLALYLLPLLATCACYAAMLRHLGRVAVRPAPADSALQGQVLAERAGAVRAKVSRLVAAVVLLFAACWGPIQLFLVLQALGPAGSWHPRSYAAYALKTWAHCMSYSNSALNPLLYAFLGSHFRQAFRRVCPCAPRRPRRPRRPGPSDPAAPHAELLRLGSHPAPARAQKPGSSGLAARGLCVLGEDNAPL

`CNC(N)=NCCC[C@H](NC(=O)[C@H](CC(C)C)NC(=O)CNC(=O)[C@H](Cc1ccccc1)NC(=O)[C@H](CO)NC(=O)[C@H](CC(N)=O)NC(=O)[C@H](Cc1c[nH]c2ccccc12)NC(=O)[C@H](CC(N)=O)NC(=O)[C@H](N)Cc1ccc(O)cc1)C(=O)N[C@@H](Cc1ccccc1)C(N)=O`: on KiSS-1 receptor [1] (cho), the Ki was 0.046 nM. With `CNC(N)=NCCC[C@H](NC(=O)[C@H](CC(C)C)NC(=O)NNC(=O)[C@H](Cc1ccccc1)NC(=O)[C@H](CO)NC(=O)[C@H](CC(N)=O)NC(=O)[C@H](Cc1ccncc1)NC(=O)[C@H](CC(N)=O)NC(=O)[C@H](N)Cc1ccc(O)cc1)C(=O)N[C@@H](Cc1ccccc1)C(N)=O`, the inhibitory constant (Ki) at KiSS-1 receptor [2] and at KiSS-1 receptor [1] was 0.12 nM throughout. As to `CNC(N)=NCCC[C@H](NC(=O)[C@H](CC(C)C)NC(=O)NNC(=O)[C@H](Cc1ccccc1)NC(=O)[C@H](CO)NC(=O)[C@H](CC(N)=O)NC(=O)[C@@H](Cc1c[nH]c2ccccc12)NC(=O)[C@H](CC(N)=O)NC(=O)[C@H](N)Cc1ccc(O)cc1)C(=O)N[C@@H](Cc1ccccc1)C(N)=O`, on KiSS-1 receptor [1], the Ki came out at 0.078 nM. Turning to `CNC(N)=NCCC[C@H](NC(=O)[C@H](CC(C)C)NC(=O)NNC(=O)[C@H](Cc1ccccc1)NC(=O)[C@H](CO)NC(=O)[C@H](CC(N)=O)NC(=O)[C@@H](Cc1ccncc1)NC(=O)[C@H](CC(N)=O)NC(=O)[C@H](N)Cc1ccc(O)cc1)C(=O)N[C@@H](Cc1ccccc1)C(N)=O`, the inhibition constant Ki on KiSS-1 receptor [2] and at KiSS-1 receptor [1] was 0.12 nM each time.

For `CNC(N)=NCCC[C@H](NC(=O)[C@H](CC(C)C)NC(=O)NNC(=O)[C@H](Cc1ccccc1)NC(=O)[C@H](CO)NC(=O)[C@H](CC(N)=O)NC(=O)[C@H](Cc1ccncc1)NC(=O)[C@@H](CC(N)=O)NC(=O)[C@@H](N)Cc1ccc(O)cc1)C(=O)N[C@@H](Cc1ccccc1)C(N)=O`, the Ki came out at 0.16 nM on KiSS-1 receptor [2] and 0.21 nM on KiSS-1 receptor [1]. For `CNC(N)=NCCC[C@H](NC(=O)[C@H](CC(C)C)NC(=O)NNC(=O)[C@H](Cc1ccccc1)NC(=O)[C@H](CO)NC(=O)[C@H](CC(N)=O)NC(=O)[C@H](Cc1ccccc1)NC(=O)[C@H](N)Cc1ccc(O)cc1)C(=O)N[C@@H](Cc1ccccc1)C(N)=O`, in that order: 0.15 nM and 0.086 nM. For `CNC(N)=NCCC[C@H](NC(=O)[C@H](CC(C)C)NC(=O)NNC(=O)[C@H](Cc1ccccc1)NC(=O)[C@H](CO)NC(=O)[C@H](CC(N)=O)NC(=O)[C@H](Cc1ccccc1)NC(=O)[C@H](N)Cc1cccnc1)C(=O)N[C@@H](Cc1ccccc1)C(N)=O`, in that order: 0.28 nM and 0.2 nM. For `CNC(N)=NCCC[C@H](NC(=O)[C@H](CC(C)C)NC(=O)NNC(=O)[C@H](Cc1ccccc1)NC(=O)[C@H](CO)NC(=O)[C@H](CC(N)=O)NC(=O)[C@H](Cc1c[nH]c2ccccc12)NC(=O)[C@H](N)Cc1cccnc1)C(=O)N[C@@H](Cc1ccccc1)C(N)=O`, in that order: 0.13 nM and 0.11 nM. In the case of `CC(C)C[C@H](NC(=O)NNC(=O)[C@H](Cc1ccccc1)NC(=O)[C@H](CO)NC(=O)[C@H](CC(N)=O)NC(=O)[C@H](Cc1c[nH]c2ccccc12)NC(=O)[C@H](CC(N)=O)NC(=O)[C@@H](N)Cc1ccc(O)cc1)C(=O)N[C@@H](CCCNC(=N)N)C(=O)N[C@@H](Cc1ccccc1)C(N)=O`, the Ki on KiSS-1 receptor [1] was found to be 0.045 nM. The fold change (FC) on KiSS-1 receptor [3] was 1.7.

At KiSS-1 receptor [1], `CNC(=N)NCCC[C@H](NC(=O)[C@H](CC(C)C)NC(=O)NNC(=O)[C@H](Cc1ccccc1)NC(=O)[C@H](CO)NC(=O)[C@H](CC(N)=O)NC(=O)[C@H](Cc1c[nH]c2ccccc12)NC(=O)[C@@H](CC(N)=O)NC(=O)[C@H](N)Cc1ccc(O)cc1)C(=O)N[C@@H](Cc1ccccc1)C(N)=O` gave a Ki of 0.062 nM. Besides, the fold change (FC) at KiSS-1 receptor [3] is 2.6. Take `CNC(N)=NCCC[C@H](NC(=O)[C@H](CC(C)C)NC(=O)NNC(=O)[C@H](Cc1ccccc1)NC(=O)[C@H](CO)NC(=O)[C@H](CC(N)=O)NC(=O)[C@H](Cc1ccncc1)NC(=O)[C@@H](CC(N)=O)NC(=O)[C@H](N)Cc1ccc(O)cc1)C(=O)N[C@@H](Cc1ccccc1)C(N)=O`: the Ki was 0.095 nM at KiSS-1 receptor [2] and 0.11 nM on KiSS-1 receptor [1].

Turning to `CNC(=N)NCCC[C@H](NC(=O)[C@H](CC(C)C)NC(=O)NNC(=O)[C@H](Cc1ccccc1)NC(=O)[C@H](CO)NC(=O)[C@H](CC(N)=O)NC(=O)[C@@H](Cc1c[nH]c2ccccc12)NC(=O)[C@@H](CC(N)=O)NC(=O)[C@H](N)Cc1ccc(O)cc1)C(=O)N[C@@H](Cc1ccccc1)C(N)=O`, at KiSS-1 receptor [3], the fold change (FC) was 8.6. Same read-out and setting: in the case of `CNC(=N)NCCC[C@H](NC(=O)[C@H](CC(C)C)NC(=O)NNC(=O)[C@H](Cc1ccccc1)NC(=O)[C@H](CO)NC(=O)[C@H](CC(N)=O)NC(=O)[C@@H](Cc1c[nH]c2ccccc12)NC(=O)[C@H](CC(N)=O)NC(=O)[C@H](N)Cc1ccc(O)cc1)C(=O)N[C@@H](Cc1ccccc1)C(N)=O` it was 3.7; in that of `CNC(=N)NCCC[C@H](NC(=O)[C@H](CC(C)C)NC(=O)NNC(=O)[C@H](Cc1ccccc1)NC(=O)[C@H](CO)NC(=O)[C@H](CC(N)=O)NC(=O)[C@@H](Cc1ccncc1)NC(=O)[C@H](CC(N)=O)NC(=O)[C@H](N)Cc1ccc(O)cc1)C(=O)N[C@@H](Cc1ccccc1)C(N)=O`, 3.6.

For `CNC(=N)NCCC[C@H](NC(=O)[C@H](CC(C)C)NC(=O)NNC(=O)[C@H](Cc1ccccc1)NC(=O)[C@H](CO)NC(=O)[C@H](CC(N)=O)NC(=O)[C@@H](NC(=O)[C@@H](CC(N)=O)NC(=O)[C@H](N)Cc1ccc(O)cc1)[C@@H](C)O)C(=O)N[C@@H](Cc1ccccc1)C(N)=O`, the fold change (FC) on KiSS-1 receptor [3] was 7.3. On to `CNC(=N)NCCC[C@H](NC(=O)[C@H](CC(C)C)NC(=O)NNC(=O)[C@H](Cc1ccccc1)NC(=O)[C@H](CO)NC(=O)[C@H](CC(N)=O)NC(=O)[C@H](Cc1c[nH]c2ccccc12)NC(=O)[C@@H](CO)NC(=O)[C@H](N)Cc1ccc(O)cc1)C(=O)N[C@@H](Cc1ccccc1)C(N)=O`, for which the fold change (FC) on KiSS-1 receptor [3] came to 3.7. Still for that read-out and setting: in the case of `CNC(=N)NCCC[C@H](NC(=O)[C@H](CC(C)C)NC(=O)NNC(=O)[C@H](Cc1ccccc1)NC(=O)[C@H](CO)NC(=O)[C@H](CC(N)=O)NC(=O)[C@H](Cc1c[nH]c2ccccc12)NC(=O)[C@H](CC(N)=O)NC(=O)[C@H](N)Cc1ccc(O)cc1)C(=O)N[C@@H](Cc1ccccc1)C(N)=O` it was 2.8; in that of `CNC(=N)NCCC[C@H](NC(=O)[C@H](CC(C)C)NC(=O)NNC(=O)[C@H](Cc1ccccc1)NC(=O)[C@H](CO)NC(=O)[C@H](CC(N)=O)NC(=O)[C@H](Cc1c[nH]c2ccccc12)NC(=O)[C@H](N)Cc1cccnc1)C(=O)N[C@@H](Cc1ccccc1)C(N)=O`, 8.7; in that of `CNC(=N)NCCC[C@H](NC(=O)[C@H](CC(C)C)NC(=O)NNC(=O)[C@H](Cc1ccccc1)NC(=O)[C@H](CO)NC(=O)[C@H](CC(N)=O)NC(=O)[C@H](Cc1ccccc1)NC(=O)[C@H](N)Cc1ccc(O)cc1)C(=O)N[C@@H](Cc1ccccc1)C(N)=O`, 7.7. Same read-out and setting: in the case of `CNC(=N)NCCC[C@H](NC(=O)[C@H](CC(C)C)NC(=O)NNC(=O)[C@H](Cc1ccccc1)NC(=O)[C@H](CO)NC(=O)[C@H](CC(N)=O)NC(=O)[C@H](Cc1ccccc1)NC(=O)[C@H](N)Cc1cccnc1)C(=O)N[C@@H](Cc1ccccc1)C(N)=O` it was 5.8. The same measure, in the same setting: as for `CNC(=N)NCCC[C@H](NC(=O)[C@H](CC(C)C)NC(=O)NNC(=O)[C@H](Cc1ccccc1)NC(=O)[C@H](CO)NC(=O)[C@H](CC(N)=O)NC(=O)[C@H](Cc1ccncc1)NC(=O)[C@@H](CC(N)=O)NC(=O)[C@@H](N)Cc1ccc(O)cc1)C(=O)N[C@@H](Cc1ccccc1)C(N)=O`, the figure is 2.7. As for `CNC(=N)NCCC[C@H](NC(=O)[C@H](CC(C)C)NC(=O)NNC(=O)[C@H](Cc1ccccc1)NC(=O)[C@H](CO)NC(=O)[C@H](CC(N)=O)NC(=O)[C@H](Cc1ccncc1)NC(=O)[C@@H](CC(N)=O)NC(=O)[C@H](N)Cc1ccc(O)cc1)C(=O)N[C@@H](Cc1ccccc1)C(N)=O`, the fold change (FC) at KiSS-1 receptor [3] worked out at 1.7. The same measure, in the same setting: in the case of `CNC(=N)NCCC[C@H](NC(=O)[C@H](CC(C)C)NC(=O)NNC(=O)[C@H](Cc1ccccc1)NC(=O)[C@H](CO)NC(=O)[C@H](CC(N)=O)NC(=O)[C@H](Cc1ccncc1)NC(=O)[C@H](CC(N)=O)NC(=O)[C@H](N)Cc1ccc(O)cc1)C(=O)N[C@@H](Cc1ccccc1)C(N)=O` it was 5. Still for that read-out and setting: in the case of `CNC(=N)NCCC[C@H](NC(=O)[C@H](CC(C)C)NC(=O)NNC(=O)[C@H](Cc1ccccc1)NC(=O)[C@H](CO)NC(=O)[C@H](CC(N)=O)NC(=O)[C@H](CO)NC(=O)[C@H](N)Cc1ccc(O)cc1)C(=O)N[C@@H](Cc1ccccc1)C(N)=O` (H-[dY]SNSF[azaGly]L[Arg(Me)]F-NH2) it was 61; in that of `CNC(=N)NCCC[C@H](NC(=O)[C@H](CC(C)C)NC(=O)NNC(=O)[C@H](Cc1ccccc1)NC(=O)[C@H](CO)NC(=O)[C@H](CC(N)=O)NC(=O)[C@H](Cc1ccc2ccccc2c1)NC(=O)[C@H](N)Cc1ccc(O)cc1)C(=O)N[C@@H](Cc1ccccc1)C(N)=O` (H-[dY][2Nal]NSF[azaGly]L[Arg(Me)]F-NH2), 6.4. Same read-out and setting: in the case of `CNC(=N)NCCC[C@H](NC(=O)[C@H](CC(C)C)NC(=O)NNC(=O)[C@H](Cc1ccccc1)NC(=O)[C@H](CO)NC(=O)[C@H](CC(N)=O)NC(=O)[C@H](Cc1ccccc1)NC(=O)[C@@H](CC(N)=O)NC(=O)[C@H](N)Cc1ccc(O)cc1)C(=O)N[C@@H](Cc1ccccc1)C(N)=O` (H-[dY][dN]FNSF[azaGly]L[Arg(Me)]F-NH2) it was 1.5.

For `CC(C)C[C@H](NC(=O)CNC(=O)[C@H](Cc1ccccc1)NC(=O)[C@H](CO)NC(=O)[C@H](CC(N)=O)NC(=O)[C@H](Cc1c[nH]c2ccccc12)NC(=O)[C@H](CC(N)=O)NC(=O)[C@@H](N)Cc1ccc(O)cc1)C(=O)N[C@@H](CCCNC(=N)N)C(=O)N[C@@H](Cc1ccccc1)C(N)=O` [KISSPEPTIN-10], the affinity on KiSS-1 receptor [1] corresponds to a Ki of 0.039 nM.
